One data set deals with Histone deacetylase 1 (Homo sapiens, UniProt Q13547). Put plainly: Inhibition of full length recombinant human C-terminal His/Flag-tagged HDAC1 expressed in baculovirus infected Sf9 cells using fluorogenic HDAC substrate after 30 mins by fluorescence analysis. The procedure, abridged:
(§1)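 Full-length human recombinant HDAC1 (0.4 μg/mL final), HDAC2 (1.5 μg/mL), HDAC3/NCOR2 (0.1 μg/mL) or HDAC6 (3.6 μg/mL) with 10 μM fluorogenic acetyl-lysine substrate and 0.1 mg/mL BSA, 1% DMSO, 30 min at 37 °C; lysine developer 20 min at room temperature; fluorescence ex 355/em 460 nm. Vehicle = positive control, no enzyme = negative; IC50 from curve fit.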

Data set [1] concerns the target cGMP-specific 3',5'-cyclic phosphodiesterase (Homo sapiens, UniProt O76074). Put plainly: Inhibition of full length recombinant human N-terminal GST-tagged PDE5A1 expressed in baculovirus infected Sf9 cells using cGMP as substrate after 30 mins by HTRF assay. In general terms: Time-resolved FRET reads energy transfer from a long-lived donor to a nearby acceptor.
A further data set has as its target Histone deacetylase 2 (Homo sapiens, UniProt Q92769). Put plainly: Inhibition of full length recombinant human C-terminal His-tagged HDAC2 expressed in baculovirus infected Sf9 cells using fluorogenic HDAC substrate after 30 mins by fluorescence analysis. The gist of the method: as §1
Data set [2] can be described thus: Selectivity ratio of pIC50 for full length recombinant human C-terminal His/Flag-tagged HDAC1 expressed in baculovirus infected Sf9 cells to pIC50 for full length recombinant human N-terminal GST tagged HDAC6 expressed in baculovirus infected Sf9 cells.
Data set [3] addresses T1, Protein deacetylase HDAC6 (Homo sapiens, UniProt Q9UBN7).
T1 sequence (Q9UBN7 whole entry): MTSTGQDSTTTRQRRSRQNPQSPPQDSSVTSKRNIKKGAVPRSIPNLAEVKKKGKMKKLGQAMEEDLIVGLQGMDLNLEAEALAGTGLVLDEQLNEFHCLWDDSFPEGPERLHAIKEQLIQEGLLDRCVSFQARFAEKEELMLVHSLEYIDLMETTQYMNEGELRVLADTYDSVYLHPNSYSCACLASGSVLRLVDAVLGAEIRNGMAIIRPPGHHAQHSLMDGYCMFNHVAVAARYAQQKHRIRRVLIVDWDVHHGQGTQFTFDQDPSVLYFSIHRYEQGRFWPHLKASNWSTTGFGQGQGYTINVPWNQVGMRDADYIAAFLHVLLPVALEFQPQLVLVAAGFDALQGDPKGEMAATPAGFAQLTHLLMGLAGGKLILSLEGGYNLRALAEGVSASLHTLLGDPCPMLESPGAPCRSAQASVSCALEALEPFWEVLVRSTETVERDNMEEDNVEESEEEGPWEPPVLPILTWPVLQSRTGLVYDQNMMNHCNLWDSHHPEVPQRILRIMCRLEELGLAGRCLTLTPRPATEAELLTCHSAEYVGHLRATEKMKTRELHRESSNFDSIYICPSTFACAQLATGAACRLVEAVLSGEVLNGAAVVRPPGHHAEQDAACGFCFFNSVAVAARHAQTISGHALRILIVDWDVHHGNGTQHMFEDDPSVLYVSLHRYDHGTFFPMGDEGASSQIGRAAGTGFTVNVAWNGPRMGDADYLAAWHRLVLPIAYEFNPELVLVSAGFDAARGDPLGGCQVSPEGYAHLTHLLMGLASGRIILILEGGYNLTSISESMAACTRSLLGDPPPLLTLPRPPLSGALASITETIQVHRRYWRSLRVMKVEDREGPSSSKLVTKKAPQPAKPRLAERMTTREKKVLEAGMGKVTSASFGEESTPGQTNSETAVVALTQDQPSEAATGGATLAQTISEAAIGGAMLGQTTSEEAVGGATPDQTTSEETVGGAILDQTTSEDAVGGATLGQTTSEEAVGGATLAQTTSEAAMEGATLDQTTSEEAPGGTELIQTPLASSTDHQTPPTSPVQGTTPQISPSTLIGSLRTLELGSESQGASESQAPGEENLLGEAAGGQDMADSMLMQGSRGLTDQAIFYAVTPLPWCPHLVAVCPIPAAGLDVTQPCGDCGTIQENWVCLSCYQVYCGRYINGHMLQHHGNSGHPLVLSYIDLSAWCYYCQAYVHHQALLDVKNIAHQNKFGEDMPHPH
Put plainly: Inhibition of full length recombinant human N-terminal GST tagged HDAC6 expressed in baculovirus infected Sf9 cells using fluorogenic HDAC substrate after 30 mins by fluorescence analysis. The procedure, abridged:
as §1

A short description of data set [4]: Passive membrane permeability of the compound at 50 uM after 18 hrs by PAMPA. Format: ADME. Conditions: read-out: Peff. The procedure, abridged:
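PAMPA: 50 μM donor solution in PBS/EtOH 70:30 over PVDF membrane precoated with PBL/dodecane (20 mg/mL); PBS/EtOH acceptor; 18 h at 20 °C without shaking; duplicates; donor and acceptor concentrations by UV absorbance corrected against vehicle.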
A general note: In PAMPA a lipid-coated filter parts donor from acceptor wells.

The nature of data set [5]: Lipophilicity, log D of the compound at pH 7.4. It counts as physicochemical. Conditions: buffer.
Data set [6] can be described thus: Cytotoxicity against mouse primary glial cells assessed as reduction in cell viability after 72 hrs by luminescence based ATPlite assay. Conditions: read-out: LC50. It counts as toxicity. The gist of the method: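 Primary neuron/glia cultures from embryonic mouse brain were grown 5 days at 37 °C (5% CO2) to allow neuron formation. Compounds were then added at final 0–100 μM in 1% DMSO for 72 h. Cellular ATP was read by luminescence after 10 min with reagent at room temperature.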

Data set [7] is described as follows: Cytotoxicity against human THLE2 cells assessed as reduction in cell viability after 72 hrs by ATP Vialight assay. It counts as toxicity, cell-based, THLE-2. Conditions: read-out: LC50. The gist of the method:
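Immortalized human liver THLE-2 cells in BEGM with 0.7 μg/mL phosphoethanolamine, 0.5 ng/mL EGF, antibiotics and 10% FBS, seeded at 10,000 cells/well and left 24 h at 37 °C. Compounds were added at final 0–100 μM in 1% DMSO for 72 h. Cellular ATP was read by luminescence after 45 min lysis.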

The nature of data set [8]: Dissociation constant, pKa of the compound. Format: physicochemical.
Data set [9] deals with Histone deacetylase 3/Nuclear receptor corepressor 2 (HDAC3/NCoR2) (Homo sapiens, UniProt O15379). Put plainly: Inhibition of full length recombinant human C-terminal His-tagged HDAC3/N-terminal GST-tagged NCOR2 (395 to 489 residues) expressed in baculovirus infected Sf9 cells using fluorogenic HDAC substrate after 30 mins by fluorescence analysis.
Data set [10] in a line: Selectivity ratio of pIC50 for full length recombinant human N-terminal GST tagged HDAC6 expressed in baculovirus infected Sf9 cells to pIC50 for full length recombinant human C-terminal His/Flag-tagged HDAC1 expressed in baculovirus infected Sf9 cells.
A short description of data set [11]: Selectivity ratio of pLC50 for mouse primary glial cells to pLC50 for human THLE2 cells. Conditions: mouse primary glial cells versus THLE2 cells. It counts as ADME, cell-based.

Chain of Histone deacetylase 2 (Q92769 whole entry): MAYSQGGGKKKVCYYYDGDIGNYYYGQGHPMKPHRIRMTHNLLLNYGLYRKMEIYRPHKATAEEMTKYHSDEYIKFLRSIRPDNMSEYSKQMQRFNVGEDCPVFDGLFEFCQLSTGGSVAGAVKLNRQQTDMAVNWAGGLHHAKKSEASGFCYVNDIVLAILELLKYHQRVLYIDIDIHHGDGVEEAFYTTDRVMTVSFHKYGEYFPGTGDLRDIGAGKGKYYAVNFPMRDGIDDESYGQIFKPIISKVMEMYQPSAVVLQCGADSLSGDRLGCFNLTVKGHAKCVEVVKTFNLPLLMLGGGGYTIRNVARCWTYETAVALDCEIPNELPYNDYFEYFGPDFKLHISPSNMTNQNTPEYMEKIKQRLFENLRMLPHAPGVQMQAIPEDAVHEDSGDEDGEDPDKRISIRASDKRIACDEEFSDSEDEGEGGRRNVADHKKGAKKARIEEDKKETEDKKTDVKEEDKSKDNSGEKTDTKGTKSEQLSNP
Chain of Histone deacetylase 1 (Q13547 whole entry): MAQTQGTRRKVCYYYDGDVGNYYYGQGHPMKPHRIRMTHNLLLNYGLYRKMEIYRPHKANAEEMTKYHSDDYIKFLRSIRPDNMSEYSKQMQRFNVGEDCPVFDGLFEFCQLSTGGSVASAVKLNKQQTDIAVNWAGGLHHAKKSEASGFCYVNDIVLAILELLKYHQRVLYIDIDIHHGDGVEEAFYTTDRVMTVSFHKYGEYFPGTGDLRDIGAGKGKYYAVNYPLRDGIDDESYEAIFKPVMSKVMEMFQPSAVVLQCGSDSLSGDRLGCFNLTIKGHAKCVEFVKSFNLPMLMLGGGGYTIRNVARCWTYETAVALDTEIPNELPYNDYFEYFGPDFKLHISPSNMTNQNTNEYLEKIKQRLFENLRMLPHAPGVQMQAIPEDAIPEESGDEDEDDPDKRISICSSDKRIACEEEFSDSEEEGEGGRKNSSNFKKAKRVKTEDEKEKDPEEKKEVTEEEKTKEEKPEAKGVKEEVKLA
Chain of Histone deacetylase 3/Nuclear receptor corepressor 2 (HDAC3/NCoR2) (O15379 whole entry, the tested form may be a part): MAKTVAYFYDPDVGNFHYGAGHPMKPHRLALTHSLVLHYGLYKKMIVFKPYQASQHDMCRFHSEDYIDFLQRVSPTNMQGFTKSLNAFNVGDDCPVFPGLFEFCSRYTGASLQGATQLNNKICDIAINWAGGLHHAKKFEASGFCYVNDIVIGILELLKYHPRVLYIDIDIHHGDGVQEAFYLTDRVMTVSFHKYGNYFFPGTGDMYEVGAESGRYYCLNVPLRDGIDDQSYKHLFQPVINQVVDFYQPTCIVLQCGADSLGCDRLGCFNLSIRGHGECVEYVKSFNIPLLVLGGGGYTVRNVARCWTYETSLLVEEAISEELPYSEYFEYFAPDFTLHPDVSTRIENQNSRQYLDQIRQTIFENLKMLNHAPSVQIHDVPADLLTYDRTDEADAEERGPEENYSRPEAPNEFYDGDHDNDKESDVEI
Chain of Histone deacetylase 3/Nuclear receptor corepressor 2 (HDAC3/NCoR2) (Q9Y618 whole entry, further chain, the tested form may be a part): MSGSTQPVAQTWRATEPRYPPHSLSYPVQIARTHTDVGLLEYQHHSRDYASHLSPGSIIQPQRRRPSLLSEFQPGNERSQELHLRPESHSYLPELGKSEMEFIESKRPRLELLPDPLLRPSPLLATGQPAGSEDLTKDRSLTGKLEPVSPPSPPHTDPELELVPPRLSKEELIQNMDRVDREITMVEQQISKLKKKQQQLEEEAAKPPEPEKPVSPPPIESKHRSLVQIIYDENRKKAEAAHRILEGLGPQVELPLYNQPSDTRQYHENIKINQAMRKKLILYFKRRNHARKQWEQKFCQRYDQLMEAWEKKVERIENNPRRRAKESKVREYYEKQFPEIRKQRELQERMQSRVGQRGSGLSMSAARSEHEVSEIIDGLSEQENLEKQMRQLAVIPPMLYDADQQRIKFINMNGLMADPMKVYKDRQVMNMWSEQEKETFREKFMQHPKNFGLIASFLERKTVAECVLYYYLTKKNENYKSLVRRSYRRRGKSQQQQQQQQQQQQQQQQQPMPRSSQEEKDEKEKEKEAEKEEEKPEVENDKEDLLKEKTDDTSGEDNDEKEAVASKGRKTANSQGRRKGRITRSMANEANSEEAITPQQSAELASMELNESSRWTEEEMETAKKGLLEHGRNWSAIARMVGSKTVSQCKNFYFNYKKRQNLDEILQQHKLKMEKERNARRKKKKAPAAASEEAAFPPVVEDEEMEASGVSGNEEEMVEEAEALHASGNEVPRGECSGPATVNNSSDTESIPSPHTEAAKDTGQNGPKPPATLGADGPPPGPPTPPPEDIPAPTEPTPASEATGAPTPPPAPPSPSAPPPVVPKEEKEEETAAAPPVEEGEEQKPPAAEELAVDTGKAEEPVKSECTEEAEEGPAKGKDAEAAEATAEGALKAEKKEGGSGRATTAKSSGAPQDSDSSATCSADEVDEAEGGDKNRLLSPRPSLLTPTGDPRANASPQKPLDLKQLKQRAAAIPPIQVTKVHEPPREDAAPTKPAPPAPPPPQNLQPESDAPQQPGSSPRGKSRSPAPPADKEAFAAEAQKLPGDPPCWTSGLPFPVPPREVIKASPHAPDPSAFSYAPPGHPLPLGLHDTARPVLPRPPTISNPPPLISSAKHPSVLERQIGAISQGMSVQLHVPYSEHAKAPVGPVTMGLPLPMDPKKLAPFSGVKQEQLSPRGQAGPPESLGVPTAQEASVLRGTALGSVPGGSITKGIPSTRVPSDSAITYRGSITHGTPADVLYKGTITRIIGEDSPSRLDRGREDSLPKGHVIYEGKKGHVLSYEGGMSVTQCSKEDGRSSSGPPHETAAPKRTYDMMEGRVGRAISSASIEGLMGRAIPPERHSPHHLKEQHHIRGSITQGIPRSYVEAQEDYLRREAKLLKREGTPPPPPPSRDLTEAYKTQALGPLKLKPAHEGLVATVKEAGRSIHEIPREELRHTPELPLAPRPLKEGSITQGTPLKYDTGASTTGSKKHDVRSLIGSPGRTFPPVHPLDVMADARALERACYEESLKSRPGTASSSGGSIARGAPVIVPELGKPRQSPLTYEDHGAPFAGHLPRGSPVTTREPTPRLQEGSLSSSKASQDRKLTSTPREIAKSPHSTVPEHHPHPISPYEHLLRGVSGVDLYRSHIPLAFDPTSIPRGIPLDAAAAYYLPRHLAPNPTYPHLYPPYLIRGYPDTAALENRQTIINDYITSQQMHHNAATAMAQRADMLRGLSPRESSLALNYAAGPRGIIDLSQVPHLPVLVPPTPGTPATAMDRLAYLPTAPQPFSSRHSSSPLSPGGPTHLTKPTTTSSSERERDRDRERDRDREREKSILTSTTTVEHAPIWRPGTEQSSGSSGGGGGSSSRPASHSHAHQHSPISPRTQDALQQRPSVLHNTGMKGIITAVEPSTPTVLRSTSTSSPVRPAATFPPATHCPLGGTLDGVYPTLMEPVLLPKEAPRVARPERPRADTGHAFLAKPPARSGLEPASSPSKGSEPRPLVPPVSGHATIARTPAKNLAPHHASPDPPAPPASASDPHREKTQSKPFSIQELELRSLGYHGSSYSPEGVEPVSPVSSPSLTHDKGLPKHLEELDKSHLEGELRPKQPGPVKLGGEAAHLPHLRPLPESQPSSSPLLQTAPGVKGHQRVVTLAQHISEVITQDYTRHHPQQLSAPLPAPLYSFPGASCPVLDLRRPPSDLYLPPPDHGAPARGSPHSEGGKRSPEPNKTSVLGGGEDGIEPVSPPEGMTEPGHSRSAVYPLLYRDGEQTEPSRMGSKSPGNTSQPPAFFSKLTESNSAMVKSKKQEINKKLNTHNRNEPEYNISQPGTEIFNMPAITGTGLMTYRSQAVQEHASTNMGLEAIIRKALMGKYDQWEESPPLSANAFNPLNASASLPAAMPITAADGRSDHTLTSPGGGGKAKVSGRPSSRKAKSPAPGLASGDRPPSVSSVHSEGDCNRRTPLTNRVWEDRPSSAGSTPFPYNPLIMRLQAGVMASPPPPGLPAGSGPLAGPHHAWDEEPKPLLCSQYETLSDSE

In general, IC50 refers to the concentration at which inhibition is half-maximal. In the case of `CCCc1nn(C)c2c(=O)[nH]c(-c3cc(S(=O)(=O)N4CCN(Cc5ccc(/C=C/C(=O)NO)cc5)CC4)ccc3OCC)nc12`, the half-inhibitory concentration (IC50) was found to be 1340 nM at Histone deacetylase 1, 2 nM in data set [1], 6970 nM at Histone deacetylase 2 and 89 nM in data set [3]. Moreover, in data set [2], the Ratio pIC50 is greater than 1.

The logD is the decadic logarithm of the distribution of all forms, ionised or not, between an organic phase and buffer at a given pH. Read a low logD as a more hydrophilic compound. Take `O=C(CCCCCCC(=O)Nc1ccccc1)NO` [VORINOSTAT]: the Papp at 18 h, 50 µM in [4] was 0.23 ×10⁻⁶ cm/s. For the same molecule, the logD in [5] is 2. Also, the CC50 at 72 h in data set [6] was 4910 nM; in data set [7], 3590 nM.

By pKa is commonly meant the negative logarithm of the acid dissociation constant. As to `CCCc1nn(C)c2c(=O)[nH]c(-c3cc(CC4CCN(c5ccc(C(=O)NO)cc5)CC4)ccc3OCC)nc12`, the 50% inhibitory concentration (IC50) was greater than 20000 nM on Histone deacetylase 1, 121 nM in data set [1], greater than 20000 nM at Histone deacetylase 2 and greater than 20000 nM in data set [3]. The molecule also displayed a pKa in [8] of 8.73.

On to `CCCc1nn(C)c2c(=O)[nH]c(-c3cc(CC4CCN(c5ccc(C(=O)NO)cn5)CC4)ccc3OCC)nc12`, for which the 50% inhibitory concentration (IC50) is 1880 nM at Histone deacetylase 1, 57 nM in [1], 6430 nM on Histone deacetylase 2 and 395 nM in [3]. The pKa in data set [8] worked out at 8.29.

In the case of `CCCc1nn(C)c2c(=O)[nH]c(-c3cc(CC4CCN(c5ncc(C(=O)NO)cn5)CC4)ccc3OCC)nc12`, the 50% inhibitory concentration (IC50) in [9] is 51 nM; on Histone deacetylase 1 it was 63 nM; in data set [1] it was 7 nM; on Histone deacetylase 2 it was 335 nM; in data set [3] it was 1250 nM. In data set [10], the Ratio pIC50 was determined as 1.4. For the same molecule, the Papp at 18 h, 50 µM in data set [4] amounted to 0.41 ×10⁻⁶ cm/s. Also, the selectivity ratio in data set [11] is less than 0.4. Further, the pKa in data set [8] was 7.85.

As to `CCCc1nn(C)c2c(=O)[nH]c(-c3cc(C4CC(C(=O)NO)C4)ccc3OCC)nc12` (stereo not given), the Papp at 18 h, 50 µM in data set [4] was 1.37 ×10⁻⁶ cm/s. The concentration for half-maximal inhibition (IC50) at Histone deacetylase 1 is 554 nM; in data set [1] it was 17 nM; on Histone deacetylase 2, 1860 nM; in [3], 130 nM. In data set [2], the Ratio pIC50 was greater than 0.6. In data set [11], the selectivity ratio is less than 0.4.

These data come from ChEMBL document CHEMBL3860059, “Design, Synthesis, and Biological Evaluation of First-in-Class Dual Acting Histone Deacetylases (HDACs) and Phosphodiesterase 5 (PDE5) Inhibitors for the Treatment of Alzheimer's Disease” (J Med Chem, 2016).
